Rtt109 Vps75: C. albicans Rtt109 histone acetyltransferase inhibition; purified Rtt109/Vps75, ThioGlo CoA-SH fluorescence, 4 h; inhibition, % at 34.9 µM; 330,000 compounds, 0.16% hits;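 active means inhibition of at least 50% in every replicate; inconclusive means best replicate reaches 50% inhibition but some replicates fall short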
N-glyco inh: N-linked glycosylation inhibition; 360,000 compounds, 0.23% hits; D54 ERlucT glycosylation luciferase reporter, 24 h; percent of 100 nM tunicamycin response; reporter increase, % at 12.5 µM;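 active means mean luciferase reporter signal, scaled so untreated is 0 and the glycosylation-blocking control 100, at or above a set limit in every replicate; inconclusive means mean reaches the limit but not every replicate does; inactive means mean below the limit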;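 further: luciferase carries N-glycosylation sites so blocking glycosylation raises the light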
Env fusion inh: blocks HIV Env-driven cell-cell fusion; AID 651610; HeLa-JRFL Env/CEM21 cell fusion, luciferase; inhibition, % at 12.3 µM; 360,000 compounds, 1.1% hits;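 active means mean replicate inhibition score of at least 50 and every replicate individually at or above 50; inconclusive means only one of the two criteria met; inactive means mean below 50 and not all replicates reaching 50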
SR-BI DiI inh: blocks mouse SR-BI lipid uptake from DiI-HDL | 320,000 compounds, 0.96% hits | AID 488896 | ldlA[mSR-BI] CHO cells, DiI-HDL uptake fluorescence, 3 h | inhibition, % at 12.5 µM | Q61009;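 active means mean replicate inhibition of at least 70% and a set share of replicates each scoring 70 or more; inconclusive means meets just one of the two criteria; inactive means fails both criteria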
Target sequence (Q61009 whole entry, looked up): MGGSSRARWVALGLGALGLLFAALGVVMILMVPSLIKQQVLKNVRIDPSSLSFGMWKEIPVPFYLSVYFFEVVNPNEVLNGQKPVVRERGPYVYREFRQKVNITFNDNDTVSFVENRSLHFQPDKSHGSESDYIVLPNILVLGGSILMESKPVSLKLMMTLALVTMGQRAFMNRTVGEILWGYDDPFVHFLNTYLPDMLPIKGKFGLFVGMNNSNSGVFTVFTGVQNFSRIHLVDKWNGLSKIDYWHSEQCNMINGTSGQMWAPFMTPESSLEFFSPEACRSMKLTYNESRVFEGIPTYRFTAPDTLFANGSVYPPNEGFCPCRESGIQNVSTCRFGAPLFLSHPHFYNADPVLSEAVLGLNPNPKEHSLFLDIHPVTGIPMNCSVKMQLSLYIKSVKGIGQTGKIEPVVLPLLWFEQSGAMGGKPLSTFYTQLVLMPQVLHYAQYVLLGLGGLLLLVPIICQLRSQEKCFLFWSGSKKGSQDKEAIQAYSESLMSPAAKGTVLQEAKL
PglD inh: PglD (C. jejuni) enzyme inhibition | 360,000 compounds, 0.098% hits | inhibition, % at 12.5 µM | purified PglD enzyme, DTNB colorimetric CoA detection; in the data active means inhibition above about 16%, passing the limit was not always enough; inconclusive means no clear call, values can overlap the other calls
SR-BI DiI-HDL act: activators of SR-BI mediated HDL lipid uptake | 320,000 compounds, 0.096% hits | activation, % at 12.5 µM | CHO ldlA[mSR-BI] cells, DiI-HDL uptake fluorescence, 3 h; 100 = double the neutral-control signal;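 active means mean replicate activation of at least 60% and every replicate at or above 60%; inconclusive means mean or all-replicate condition met, but not both; inactive means mean below 60% and not all replicates reaching 60%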
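system = CHO ldlA[mSR-BI] cells, LDL receptor-null, SR-BI overexpressing | medium = Ham's F12 with 0.5% BSA, HEPES 25 mM, pH 7.4 | probe or stimulus = DiI-HDL 10 µg/mL | compound dosing = single-point compound dose | incubation = compound exposure 3 h, 37 °C | technique = DiI fluorescence, bottom read | read-out = cell-associated DiI fluorescence as measure of HDL uptake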
A number is an active result; 0 = inactive; ? = inconclusive; - = not tested or not shown; [ ] = remark or other dose. Hits are enriched below; roughly 1.9% of the tested compounds scored in any of these assays.

SMILES | Rtt109 Vps75 | N-glyco inh | Env fusion inh | SR-BI DiI inh | PglD inh | SR-BI DiI-HDL act
COc1ccc(S(=O)(=O)Nc2ccc3c(c2)CC(=O)N([C@@H](C)CO)C[C@@H](C)[C@@H](CN(C)C(=O)Nc2ccc4c(c2)OCO4)O3)cc1 | - | - | 0 | - | 0 | -
Nc1nonc1C(=O)NCCNCc1cc(Br)ccc1OCc1ccccc1F | 0 | 0 | 78 | 0 | 0 | 0
C#CCOCCOCCOCCNc1nc(N2CCN(C(=O)CCCCCCCCCCNC(=O)[C@H](CCCCN)n3cc(CCCC(=O)O)nn3)CC2)nc(N2CCN(C(=O)CCCCCCCCCCNC(=O)[C@H](CCCN=C(N)N)n3cc(C[C@@H](C)CC)nn3)CC2)n1 | ? | 0 | - | 80 | 0 | 0
CCCCOC(=O)C1CCC[C@@H](C)N1 (stereo not given in full) | 0 | 0 | - | 0 | 0 | 0
Cc1ccc(C)c2sc(NC(=O)c3ccc(N4C(=O)CCC4=O)cc3)nc12 | 0 | 0 | 0 | 79 | 0 | 0
C#CC(=O)N(c1ccc(OC)cc1OC)C(C(=O)NC1CCCC1)c1cccs1 (stereo not given) | ? | 0 | 109 | 0 | - | 0
O=C(O)c1ccc(CN2C(=O)c3cccc4c([N+](=O)[O-])ccc(c34)C2=O)cc1 | 0 | 31 | - | 0 | 0 | 0
Cc1ccc2nsnc2c1NC(=O)c1ccc(-c2cc(Cl)ccc2Cl)o1 | 0 | 129 | - | 0 | - | 0
COC(=O)C1SCC2C(=O)N(Cc3cccc(C)c3)CC(=O)N21 (stereo not given) | 0 | 0 | 0 | 0 | 0 | 0
COc1ccc(/C=C2\SC(=S)N(CCC(=O)Nc3ccccc3C(=O)O)C2=O)cc1 | 0 | 0 | 0 | 0 | 0 | 0
Cc1ccc(C(=O)N/N=C/c2cc(Br)ccc2O)cn1 | 0 | 0 | 0 | 74.7 | 0 | 0
CSc1nsc2nc(=O)c(/C=C3\C(C)=Nc4ccc(C)cc43)c(N)n12 | 0 | 0 | 0 | 0 | 0 | 0
O=C(C[C@H]1C=C[C@H](NC(=O)NC2CCCCC2)[C@H](CO)O1)NCc1ccc(F)cc1 | - | - | 0 | - | 0 | -
Cc1ccc(CN2CC(=O)N3[C@H]4c5ccccc5OC[C@@H]4[C@H](c4ccccc4)[C@]3(C)C2=O)cc1 | 0 | 0 | ? | 0 | 0 | 0
COc1ccc(C)cc1NC(=O)NNC(=O)c1cc2ccccc2cc1O | 0 | 0 | 0 | 117 | 0 | 0
C[C@@H]1CCCCO[C@@H](CN(C)Cc2ccc(C(=O)O)cc2)[C@H](C)CN([C@H](C)CO)C(=O)c2cc(NS(C)(=O)=O)ccc2O1 | - | - | 0 | - | 0 | -
S=C(Nc1ccccc1)Nc1ccc(OCc2ccc(Cl)cc2Cl)cc1 | 0 | 0 | 103 | 0 | 0 | 0
C=CCN(Cc1ccc(OC)c(OC)c1)C(=O)c1cc2cc(F)ccc2[nH]1 | 0 | 0 | 76.1 | 0 | - | 0
O=C(C[C@H]1C[C@@H]2c3cc(NS(=O)(=O)c4ccc(F)cc4)ccc3O[C@@H]2[C@@H](CO)O1)NCc1cc(F)ccc1F | - | - | - | - | 0 | -
COCC#Cc1cnc2c(c1)C(=O)N([C@@H](C)CO)C[C@H](C)[C@H](CN(C)C(=O)c1ccc(F)cc1)O2 | - | - | 0 | - | 0 | -
O=S(=O)(Nc1ccc(O)c(Sc2nc3ccccc3s2)c1)c1ccc(F)cc1 | 0 | 0 | 0 | 0 | - | 0
CCOc1ccc(NC(=O)CN(C)C(=O)c2cccc3ccccc23)cc1OCC | 0 | 0 | 0 | 77.7 | 0 | 0
COc1ccc2nc(NC(=O)CCc3cc(OC)c(OC)c(OC)c3)sc2c1 | 0 | 0 | 0 | 72 | - | 0
COc1ccc(Br)cc1/C=N/NC(=O)CNC(=O)/C=C/c1ccccc1 | 0 | 0 | - | 0 | 0 | 0
COc1ccc(-c2cc(=O)n(-c3nc4ccccc4[nH]3)[nH]2)cc1 | 0 | ? | 66 | 0 | 0 | 0
SMILES | Rtt109 Vps75 | N-glyco inh | Env fusion inh | SR-BI DiI inh | PglD inh | SR-BI DiI-HDL act
CNC[C@@H]1OCCCC[C@H](C)Oc2ccc(NC(=O)Nc3ccc4c(c3)OCO4)cc2C(=O)N([C@H](C)CO)C[C@H]1C | - | - | 0 | - | - | -
COc1ccc(S(=O)(=O)Nc2ccc3c(c2)C(=O)N([C@H](C)CO)C[C@@H](C)[C@H](CN(C)Cc2ccc(C(F)(F)F)cc2)OCCCC[C@@H](C)O3)cc1 | - | - | 64[16.7 µM] | - | 0 | -
CCCCS(=O)(=O)c1sc2nc(C)cc(C)c2c1N | 54.9 | 0 | 0 | 0 | 0 | 0
CCN(CC)c1ccc(/C=C(/C#N)c2nc3ccccc3[nH]2)c(OC(C)C)c1 | 0 | 0 | - | 94.1 | 0 | 0
Cc1nn(C(C)(C)C)c(C)c1/C=N/OC(=O)Nc1ccc(Cl)c(Cl)c1 | 0 | 0 | 65 | 0 | 0 | 0
C[n+]1c2n(c3ccccc31)N=C(c1ccc(Br)cc1)CS2 | - | 37 | 0 | 0 | 0 | 0
O=C(N/N=C/c1ccccc1[N+](=O)[O-])c1ccc(COc2ccccc2-c2ccccc2)cc1 | 0 | 0 | 0 | 76.8 | 0 | 0
COc1cc(OC)cc(C(=O)N[C@H](C(=O)Nc2nc(-c3ccc(OC)c(OC)c3)cs2)C(C)C)c1 | 0 | 0 | 0 | - | 0 | -
Cc1cc(C)n(Cc2ccc(NC(=O)c3ccc(COc4ccccc4Br)cc3)cc2)n1 | 0 | 0 | 78.7 | 0 | 0 | 0
C[C@@H]1CN([C@H](C)CO)S(=O)(=O)c2ccc(C3=CCCCC3)cc2O[C@@H]1CN(C)C(=O)c1ccccc1 | - | - | 0 | - | 0 | -
CCn1c(=NC(=O)CS(=O)(=O)c2ccc(C)cc2)sc2cccc(OC)c21 | 0 | 0 | 75 | 0 | 0 | 0
COc1ccc(N/C=C(\C=C\C#N)S(=O)(=O)c2ccccc2)cc1 | 0 | 0 | 0 | 0 | 0 | 0
Cn1c(NCc2c(O)ccc3ccccc23)nc2ccccc21 | 0 | 0 | 71.0 | 0 | - | 0
COc1ccc(S(=O)(=O)Nc2ccc3c(c2)C(=O)N([C@@H](C)CO)C[C@@H](C)[C@H](CN(C)Cc2ccc(C(F)(F)F)cc2)OCCCC[C@H](C)O3)cc1 | - | - | ? | - | 0 | -
C[C@@H]1CCCCO[C@@H](CN(C)C(=O)NC2CCCCC2)[C@@H](C)CN([C@@H](C)CO)C(=O)c2cc(NS(=O)(=O)c3cccs3)ccc2O1 | - | - | 0 | - | 0 | -
COc1cccc(/C=N/NC(=O)CC2C(=O)NN=C2C)c1OC (stereo not given) | 0 | 0 | 0 | 0 | 0 | 0
O=C(CN1CCOCC1)N[C@H]1CC[C@H](CCNC(=O)C2CCCCC2)O[C@H]1CO | - | - | 0 | - | 0 | -
Cc1ccc2nsnc2c1NC(=O)Cc1ccc(Cl)cc1 | 0 | 0 | 0 | 0 | 0 | 0
COc1cc(CCC(=O)Nc2cc(C)cc(C)c2)cc(OC)c1OC | 0 | 0 | 0 | 83 | - | 0
Cc1ccc(S(=O)(=O)N2CCN(C(=O)CNC(=O)c3ccc(Br)o3)CC2)cc1 | 0 | 0 | 64.3 | 0 | - | 0
C[C@@H]1CCCCO[C@@H](CN(C)C(=O)NC2CCCCC2)[C@H](C)CN([C@@H](C)CO)C(=O)c2cc(NC(=O)Nc3ccc(C(F)(F)F)cc3)ccc2O1 | - | - | 0 | - | 0 | -
CN1CCN(C(=O)C[C@H]2CC[C@@H]3[C@H](COC[C@@H](O)CN3C(=O)C3CCCC3)O2)CC1 | - | - | - | - | 0 | -
C[C@H](CO)N1C[C@H](C)[C@@H](CN(C)S(=O)(=O)c2ccc(Cl)cc2)Oc2ccc(NS(=O)(=O)c3ccc(F)cc3)cc2CC1=O | - | - | 0 | - | 0 | -
C/C(=N/NC(=O)c1cccs1)c1c(C)[nH]n(-c2nc3ccccc3s2)c1=O | 0 | 0 | 0 | 107 | 0 | 0
CC(C)NC(=O)N(C)C[C@H]1Oc2ccc(NS(=O)(=O)c3cccs3)cc2C(=O)N([C@H](C)CO)C[C@H]1C | - | - | 0 | - | - | -

From PubChem
